For data set [1], the system named is MDA-MB-231. The data set can be described thus: Induction of cell cycle arrest in human MDA-MB-231 cells assessed as accumulation of cells at G2/M phase at 0.1 uM measured after 48 hrs by PI staining based flow cytometry method (reference value: 17.40%). The data set is classed as functional. For orientation: A flow cytometer gives signals particle by particle.

The target in data set [2] is Homeodomain-interacting protein kinase 3 (Homo sapiens) (UniProt Q9H422). The data set can be described thus: Inhibition of His-tagged human HIPK3 catalytic domain expressed in baculovirus expression system at 1 uM by Selectscreen kinase assay. The method, boiled down:
(§1)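 Single-point screen at 1 μM final against a panel of 25 kinases using a commercial profiling service; mean of three independent experiments each run in triplicate.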

Data set [3] in a line: Intrinsic clearance in rat liver at 1 uM measured after 60 mins in presence of NADPH by LC-MS/MS analysis. The data set is classed as ADME. The settings on record: 1 h. The method, boiled down: (§2)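 Rat liver microsomes (0.5 mg/mL) were incubated at 37 °C with 1 μM compound in 100 mM potassium phosphate, pH 7.4, with 10 mM MgCl2. Reaction was started with prewarmed NADPH cofactor and sampled at 0, 5, 10, 20, 30 and 60 min. Protein was precipitated with cold acetonitrile and supernatants analysed by LC-MS/MS to give half-life, 1 h remaining and intrinsic clearance.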

Data set [4] deals with MDA-MB-231. Briefly: Induction of cell cycle arrest in human MDA-MB-231 cells assessed as accumulation of cells at G0/G1 phase at 0.1 uM measured after 48 hrs by PI staining based flow cytometry method (reference value: 43.43%). Type of data set: functional.
Data set [5] concerns Hepatocyte growth factor receptor (Homo sapiens), P08581 [Y1235D]. The data set can be described thus: Inhibition of GST-tagged partial length human MET (956-1390 residues) Y1235D mutant expressed in insect expression system at 1 uM by Selectscreen kinase assay. The method in brief: as §1
For data set [6], the system named is MDA-MB-231. The data set can be described thus: Inhibition of cell migration in human MDA-MB-231 cells at 0.15 to 0.6 uM by wound healing assay. Type of data set: functional, cell-based. The settings on record: dose 0.15-0.6 µM, time 24-48 hrs, TDE = time-dependent effect. The method, boiled down: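 MDA-MB-231 cells (2×10^6/well) were grown to confluence and the monolayer was scratched with a pipette tip. Cells were washed with PBS, kept in serum-free medium and treated with DMSO or compound at 0.15, 0.3 or 0.6 μM for 48 h. Wound closure was photographed by inverted microscope at 24 and 48 h.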

For data set [7], the system named is A549. The data set can be described thus: Antiproliferative activity against human A549 cells assessed as cell viability at 2.5 uM measured after 48 hrs by MTT assay (reference value: 100%). The settings on record: read-out: Activity. Type of data set: functional.
In another data set the test system is U-87 MG. The data set can be described thus: Antiproliferative activity against human U-87MG cells assessed as inhibition of cell growth measured after 72 hrs by MTT assay. The data set is classed as functional, cell-based, U-87MG ATCC. The method in brief:
(§3)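 Cells were seeded at 4000–5000/well and held 24 h at 37 °C in 5% CO2. Compounds were added at the indicated final concentrations and incubated 72 h. MTT was added (5 mg/mL in PBS, stated as final) for 4 h at 37 °C. Formazan was dissolved in DMSO and absorbance read at 490 nm. The 50% growth-inhibitory concentration is the mean of three independent experiments ± SE.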
A general note: Tetrazolium dyes change colour on reduction, which living cells bring about.

Data set [8] can be described thus: Intrinsic clearance in rat liver microsomes at 1 uM measured after 60 mins in presence of NADPH by LC-MS/MS analysis. Type of data set: ADME, Microsome. The settings on record: read-out: CLH. The method, boiled down: as §2
In general terms: Liver microsomes are vesicles of endoplasmic reticulum, rich in cytochrome P450 enzymes.

Data set [9] deals with A549. Briefly: Antiproliferative activity against human A549 cells assessed as cell viability at 2.5 uM measured after 24 hrs by MTT assay (reference value: 100%). The data set is classed as functional. The settings on record: read-out: Activity.
The subject of data set [10] is MDA-MB-231. Briefly: Induction of cell cycle arrest in human MDA-MB-231 cells assessed as accumulation of cells at S phase at 0.4 uM measured after 48 hrs by PI staining based flow cytometry method (reference value: 39.17%). Type of data set: functional.
A further data set relates to HK-2. Briefly: Cytotoxicity against human HK2 cells assessed as inhibition of cell proliferation measured after 72 hrs by MTT assay. The settings on record: HK-2, 72 h. The data set is classed as cell-based. The method in brief:
as §3

Data set [11] has as its system MDA-MB-231. Briefly: Induction of cell cycle arrest in human MDA-MB-231 cells assessed as accumulation of cells at G0/G1 phase at 0.2 uM measured after 48 hrs by PI staining based flow cytometry method (reference value: 43.43%). The data set is classed as functional.
In data set [12] the test system is A549. Briefly: Antiproliferative activity against human A549 cells assessed as reduction in cell viability at 0.1 to 2.5 uM by MTT assay. The data set is classed as functional, cell-based. The following applies: dose 0.1-2.5 µM, time 24-72 hrs, TDE = time-dependent effect.
For data set [13], the system named is MDA-MB-231. The data set can be described thus: Induction of apoptosis in human MDA-MB-231 cells assessed as early apoptotic cells at 0.4 uM incubated for 48 hrs by Annexin V-FITC/PI staining based flow cytometric analysis (reference value: 1.58%). Type of data set: functional.
In the next data set the target is Focal adhesion kinase 1 (Homo sapiens, UniProt Q05397). The data set can be described thus: Inhibition of N-terminal GST-fused human truncated FAK (376 to 1052 residues) expressed in baculovirus expression system using tyrosine kinase peptide as substrate measured after 50 mins in presence of ATP by homogenous time resolved flourescence assay.
Data set [14] is described as follows: Half life in rat liver microsomes at 1 uM measured up to 60 mins in presence of NADPH by LC-MS/MS analysis. The data set is classed as ADME, Microsome. The method, boiled down:
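Rat liver microsomes (0.5 mg/mL) were incubated with 1 μM test compound at 37 °C in potassium phosphate buffer (pH 7.4, 100 mM, 10 mM MgCl2). The reaction was started with prewarmed NADPH cofactor (1 mmol). It was sampled at 0, 5, 10, 20, 30 and 60 min and quenched with cold acetonitrile. Protein was removed by centrifugation and the supernatant analysed by LC-MS/MS.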

The subject of data set [15] is A549. The data set can be described thus: Antiproliferative activity against human A549 cells assessed as cell viability at 0.1 uM measured after 72 hrs by MTT assay (reference value: 100%). Type of data set: functional. The settings on record: read-out: Activity.
For data set [16], the target named is Fibroblast growth factor receptor 4 (Homo sapiens) (UniProt P22455). The data set can be described thus: Inhibition of His-tagged human FGFR4 cytoplasmic domain expressed in baculovirus expression system at 1 uM by Selectscreen kinase assay. The method in brief: as §1
Data set [17] relates to MDA-MB-231. The data set can be described thus: Antiproliferative activity against human MDA-MB-231 cells assessed as cell viability at 2.5 uM measured after 72 hrs by MTT assay (reference value: 100%). The data set is classed as functional. The settings on record: read-out: Activity.
The target in data set [18] is Inhibitor of nuclear factor kappa-B kinase subunit epsilon (Homo sapiens) (UniProt Q14164). Briefly: Inhibition of GST-tagged full length human IKK epsilon expressed in baculovirus expression system at 1 uM by Selectscreen kinase assay. The method, boiled down: as §1

The text below walks through data of ChEMBL document CHEMBL4765248, “Design, synthesis, biological evaluation and molecular docking study of novel thieno[3,2-d]pyrimidine derivatives as potent FAK inhibitors” (Eur J Med Chem, 2020).

By inhibition is commonly meant the drop in the measured response relative to a control, in per cent. As usually defined, the IC50 is the concentration at which inhibition is half-maximal. By half-life is commonly meant the time in which the quantity being followed falls by half.

Sequence of Homeodomain-interacting protein kinase 3 (Homo sapiens) (Q9H422 whole entry, looked up, the tested form may be a part): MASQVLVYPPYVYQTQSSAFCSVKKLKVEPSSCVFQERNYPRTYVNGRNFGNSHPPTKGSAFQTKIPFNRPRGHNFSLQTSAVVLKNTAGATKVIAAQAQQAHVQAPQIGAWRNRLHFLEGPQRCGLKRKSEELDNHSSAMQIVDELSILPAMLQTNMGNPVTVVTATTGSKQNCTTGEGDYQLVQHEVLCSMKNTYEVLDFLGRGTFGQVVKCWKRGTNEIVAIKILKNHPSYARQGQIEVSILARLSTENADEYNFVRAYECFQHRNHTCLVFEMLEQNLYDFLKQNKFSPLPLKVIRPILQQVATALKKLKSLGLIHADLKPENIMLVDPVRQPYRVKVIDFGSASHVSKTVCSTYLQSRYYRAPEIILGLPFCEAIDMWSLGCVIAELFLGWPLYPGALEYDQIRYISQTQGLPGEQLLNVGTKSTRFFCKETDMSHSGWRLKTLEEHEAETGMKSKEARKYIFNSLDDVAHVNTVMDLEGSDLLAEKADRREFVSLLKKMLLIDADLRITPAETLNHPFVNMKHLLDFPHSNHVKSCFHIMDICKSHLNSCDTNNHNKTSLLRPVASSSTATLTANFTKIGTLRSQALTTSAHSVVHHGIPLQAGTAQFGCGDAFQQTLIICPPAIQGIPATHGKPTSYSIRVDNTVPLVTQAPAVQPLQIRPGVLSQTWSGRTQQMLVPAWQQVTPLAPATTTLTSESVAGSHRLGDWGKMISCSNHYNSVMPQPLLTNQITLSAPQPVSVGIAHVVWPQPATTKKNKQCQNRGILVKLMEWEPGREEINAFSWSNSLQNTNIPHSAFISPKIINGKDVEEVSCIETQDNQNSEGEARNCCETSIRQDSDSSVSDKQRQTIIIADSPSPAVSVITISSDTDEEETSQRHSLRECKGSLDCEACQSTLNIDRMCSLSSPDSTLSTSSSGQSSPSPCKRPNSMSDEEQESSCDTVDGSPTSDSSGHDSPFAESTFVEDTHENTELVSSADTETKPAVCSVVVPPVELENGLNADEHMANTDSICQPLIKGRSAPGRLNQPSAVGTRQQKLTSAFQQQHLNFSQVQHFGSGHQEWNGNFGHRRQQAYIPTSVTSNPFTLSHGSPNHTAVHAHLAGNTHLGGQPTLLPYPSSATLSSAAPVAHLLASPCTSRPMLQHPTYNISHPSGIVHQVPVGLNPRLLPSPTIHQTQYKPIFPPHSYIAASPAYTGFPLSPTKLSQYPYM
Sequence of Fibroblast growth factor receptor 4 (Homo sapiens) (P22455 22-802 limits assumed): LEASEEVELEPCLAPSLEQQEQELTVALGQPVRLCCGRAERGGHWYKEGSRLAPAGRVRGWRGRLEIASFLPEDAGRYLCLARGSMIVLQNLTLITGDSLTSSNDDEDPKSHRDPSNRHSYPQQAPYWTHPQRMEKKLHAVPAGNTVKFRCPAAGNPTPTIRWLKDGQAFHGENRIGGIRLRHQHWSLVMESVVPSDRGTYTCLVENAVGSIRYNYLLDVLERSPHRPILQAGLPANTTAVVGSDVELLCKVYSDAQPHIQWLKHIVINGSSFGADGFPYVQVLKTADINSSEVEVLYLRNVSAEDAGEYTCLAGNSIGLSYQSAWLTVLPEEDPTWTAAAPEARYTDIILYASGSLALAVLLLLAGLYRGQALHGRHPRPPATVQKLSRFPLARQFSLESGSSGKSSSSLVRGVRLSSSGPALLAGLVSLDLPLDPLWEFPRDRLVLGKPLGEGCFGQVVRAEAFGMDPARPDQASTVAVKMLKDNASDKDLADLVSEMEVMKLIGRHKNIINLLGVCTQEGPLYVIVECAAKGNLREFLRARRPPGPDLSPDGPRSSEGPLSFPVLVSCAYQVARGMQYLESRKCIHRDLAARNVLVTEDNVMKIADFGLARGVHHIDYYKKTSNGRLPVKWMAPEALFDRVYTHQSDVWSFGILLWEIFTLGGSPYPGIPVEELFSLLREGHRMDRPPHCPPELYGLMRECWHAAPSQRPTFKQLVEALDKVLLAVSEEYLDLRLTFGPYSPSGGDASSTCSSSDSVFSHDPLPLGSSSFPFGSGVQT
Sequence of Inhibitor of nuclear factor kappa-B kinase subunit epsilon (Homo sapiens) (Q14164 whole entry): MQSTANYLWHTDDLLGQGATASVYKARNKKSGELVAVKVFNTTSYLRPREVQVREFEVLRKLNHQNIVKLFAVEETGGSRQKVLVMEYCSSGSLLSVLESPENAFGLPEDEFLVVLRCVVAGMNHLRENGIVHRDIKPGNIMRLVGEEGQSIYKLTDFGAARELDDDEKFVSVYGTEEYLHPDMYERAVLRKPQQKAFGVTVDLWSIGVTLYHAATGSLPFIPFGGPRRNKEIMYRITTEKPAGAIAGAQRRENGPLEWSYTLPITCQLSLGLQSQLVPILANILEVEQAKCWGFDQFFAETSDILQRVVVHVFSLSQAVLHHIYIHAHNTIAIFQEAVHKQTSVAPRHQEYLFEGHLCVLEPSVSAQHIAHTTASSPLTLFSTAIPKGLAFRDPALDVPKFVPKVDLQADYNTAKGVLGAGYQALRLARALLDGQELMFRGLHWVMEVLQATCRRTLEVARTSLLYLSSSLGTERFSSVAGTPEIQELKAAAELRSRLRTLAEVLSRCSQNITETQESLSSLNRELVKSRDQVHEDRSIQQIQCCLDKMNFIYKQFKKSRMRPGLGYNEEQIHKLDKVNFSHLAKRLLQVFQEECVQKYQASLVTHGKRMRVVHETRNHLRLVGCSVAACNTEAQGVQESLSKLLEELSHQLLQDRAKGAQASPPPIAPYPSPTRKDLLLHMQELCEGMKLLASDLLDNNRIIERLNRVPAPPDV
Sequence of Hepatocyte growth factor receptor (Homo sapiens), P08581 [Y1235D] (P08581 whole entry Y1235D, the tested form may be a part): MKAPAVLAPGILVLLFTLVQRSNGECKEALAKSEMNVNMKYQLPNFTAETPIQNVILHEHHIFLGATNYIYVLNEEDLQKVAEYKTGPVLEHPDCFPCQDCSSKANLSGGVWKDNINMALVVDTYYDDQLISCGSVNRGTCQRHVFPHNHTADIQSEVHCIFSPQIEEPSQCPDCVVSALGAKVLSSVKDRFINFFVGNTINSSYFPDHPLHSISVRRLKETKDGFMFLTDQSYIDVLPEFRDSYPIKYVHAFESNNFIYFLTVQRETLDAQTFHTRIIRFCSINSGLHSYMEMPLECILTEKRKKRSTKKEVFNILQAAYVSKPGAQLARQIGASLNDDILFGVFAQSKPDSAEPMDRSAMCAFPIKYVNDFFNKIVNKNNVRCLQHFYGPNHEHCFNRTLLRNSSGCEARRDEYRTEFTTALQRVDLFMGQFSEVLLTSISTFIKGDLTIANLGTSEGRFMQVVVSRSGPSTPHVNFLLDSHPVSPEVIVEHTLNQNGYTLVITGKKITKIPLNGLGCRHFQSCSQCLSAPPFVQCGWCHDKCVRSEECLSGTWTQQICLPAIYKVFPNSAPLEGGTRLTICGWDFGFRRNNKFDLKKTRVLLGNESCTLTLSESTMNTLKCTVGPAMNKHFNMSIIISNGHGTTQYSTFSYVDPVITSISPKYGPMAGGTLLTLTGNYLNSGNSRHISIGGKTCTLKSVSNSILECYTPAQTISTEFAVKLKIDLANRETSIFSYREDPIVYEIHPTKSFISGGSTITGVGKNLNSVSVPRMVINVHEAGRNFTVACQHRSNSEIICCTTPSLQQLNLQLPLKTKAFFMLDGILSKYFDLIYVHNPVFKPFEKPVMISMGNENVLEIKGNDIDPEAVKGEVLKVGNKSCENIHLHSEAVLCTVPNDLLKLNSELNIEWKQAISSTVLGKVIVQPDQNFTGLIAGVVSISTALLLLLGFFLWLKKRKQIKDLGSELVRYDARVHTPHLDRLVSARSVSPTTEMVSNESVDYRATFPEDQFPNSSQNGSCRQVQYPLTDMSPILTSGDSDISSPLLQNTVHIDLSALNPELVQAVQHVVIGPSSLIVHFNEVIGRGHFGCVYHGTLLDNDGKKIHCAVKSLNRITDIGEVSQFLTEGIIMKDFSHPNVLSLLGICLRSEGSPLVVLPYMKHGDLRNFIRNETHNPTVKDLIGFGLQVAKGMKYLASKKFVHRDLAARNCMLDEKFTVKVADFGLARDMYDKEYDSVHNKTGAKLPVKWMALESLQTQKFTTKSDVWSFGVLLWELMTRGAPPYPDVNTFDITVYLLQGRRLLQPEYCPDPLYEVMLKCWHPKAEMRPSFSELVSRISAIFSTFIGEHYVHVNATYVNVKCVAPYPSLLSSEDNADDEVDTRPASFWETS

With `COc1ccccc1-c1csc2cnc(Nc3ccc(C(=O)NC4CCNCC4)c(F)c3)nc12`, the Activity with MDA-MB-231 [1] was 12.79%; with MDA-MB-231 [4], 45.25%; in the data set on MDA-MB-231 [10] it was 40.18%; with MDA-MB-231 [11], 51.4%; in the data set with A549 [12] it was “Tde”; with MDA-MB-231 [13], 15.61%. Moreover, the inhibition in data set [2] was 72%; in [5], 72%; with MDA-MB-231 [6] it was “Tde”; in data set [16], 66%; in [18], 66%. Further, in data set [3], the CLH came out at 18.6 µL/min/mg. For the same compound, the viability at 2.5 µM in the data set with A549 [7] amounted to 31%; in the data set with A549 [9], 51.5%; in the data set on MDA-MB-231 [17], 9.1%. The results for the IC50 in the data set with U-87 MG, with HK-2 and at Focal adhesion kinase 1 were 160 nM, 3320 nM and 28.2 nM, respectively. Also, in [8], the microsomal CLint at 1 µM was found to be 10.4 µL/min/mg. Also, the half-life at 1 µM in data set [14] is 2.23 h. For the same compound, the viability at 0.1 µM in the data set on A549 [15] amounted to 66.9%.
